Results published in ChEMBL document CHEMBL4513216, “Probing the Open Global Health Chemical Diversity Library for Multistage-Active Starting Points for Next-Generation Antimalarials” (ACS Infect Dis, 2020).

Test: Toxicity liver stage against HepG2, at 10uM
Type: cell-based
Set-up: test concentration 10 uM, cell line HepG2-A16-CD81EGFP
Conditions: human, HepG2-A16-CD81EGFP cells; read-out: INHIBITION
How it was run: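 Uninfected HepG2-A16-CD81EGFP cells, 3 × 10^3 per well, 1536-well, plated on prespotted compound at 10 μM final, parasite-free screening media added to match infected plates; puromycin 10 μM positive, DMSO 0.5% negative; run in parallel with 48 h PbLuc assay at 37 °C, 5% CO2; viability by CellTiter-Glo luminescence, normalized to controls.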

Row | SMILES | cytotoxicity at 10 µM [%]
1 | CCC1CCc2c(c3ccccc3[nH]c2=O)O1 (configuration not stated) | -1.1
2 | CCN(CC)S(=O)(=O)c1ccc(CCC(=O)NCc2cc(C)on2)cc1 | -3.09
3 | COc1ccc(CN2C[C@@H](F)[C@@H](OCc3nc4ccccc4[nH]3)C2)cn1 | -2.59
4 | CC(C)(C)c1coc([C@@H]2COCCN2Cc2c[nH]c3ccccc23)n1 | -1.23
5 | Cc1cc(C(=O)N2CCOC[C@H](Oc3cnccn3)C2)c(C(F)(F)F)o1 | -1.13
6 | CN(C)CCNc1c(-c2ccccc2)c(=O)c1=O | -9.11
7 | Cc1ccc(Nc2cc(N3CCN(S(C)(=O)=O)CC3)nc(C)n2)cc1 | 6.91
8 | COCCn1ccc2ccc(C(=O)O)cc21 | -9.13
9 | O=C(C1CC(=O)N(c2n[nH]c3cc(Br)ccc23)C1)N1CCCC1 (configuration not stated) | -11.2
10 | Cc1cccc(C(=O)N2CCCSCC2CN2CCCC2)c1 (configuration not stated) | 8.77
11 | O=C1CCC2(CCCN(C(=O)Cc3cccs3)C2)N1 (configuration not stated) | 3.76
12 | CN(C)C(=O)CN1CCC2(CCN(C(=O)N(C)C)CC2)C1=O | 0.611
13 | O=C(N1CCOCC1)N1CC[C@H]2[C@@H]1CCC(=O)N2c1ccccc1 | 6.53
14 | O=c1cc(CN2CCCC2)nc2n1CCCN(Cc1ccoc1)C2 | -123
15 | Cc1cc(CN2CCC3(CC2)COC(COc2ccccn2)C3)no1 (configuration not stated) | 5.8
16 | CCOc1c(Cl)cc(Cl)cc1CNCCCn1ccnc1 | -1.32
17 | Cc1c(C(=O)O)nnn1Cc1cccc(C(F)(F)F)c1 | -2.93
18 | Cc1ccc(Sc2ccc(N3CCCC(C(=O)O)C3)nn2)cc1 (configuration not stated) | -8.71
19 | COCCCN1C(=O)CC(N2CCN(c3ccc(F)cc3)CC2)C1=O (configuration not stated) | 2.57
20 | CC(=O)NCCN1CCC(c2cccs2)CC1 | -22.6
21 | COc1cccc2ccn(CCC(=O)N3CCCC(C(=O)O)C3)c12 (configuration not stated) | -9.42
22 | Cc1cccn2c(=O)cc(OC(=O)c3ccccc3)nc12 | 0.64
23 | Cc1nc(C)n(CC2CN(c3ncccn3)Cc3nccn3C2)n1 (configuration not stated) | -8.5

Row | SMILES | cytotoxicity at 10 µM [%]
24 | Cn1cc(CN2CC3(CCN(C(=O)c4ccoc4)C3)C2)cn1 | -8.45
25 | COC(=O)Cn1ccc(=O)c2ccc(OC)cc21 | -20.7
26 | Nc1ncnc2nc(C3CCN(C(=O)Cc4ccc(F)cc4)C3)ccc12 (configuration not stated) | 1.76
27 | CC(C)c1ncc(CN2CCCC2c2[nH]ncc2C(=O)N(C)C)cn1 (configuration not stated) | 0.974
28 | CC(=O)NCc1nccnc1C1CCN(C(=O)c2cc[nH]n2)CC1 | -6.74
29 | O=C(Nc1nncs1)c1ccc(O)nc1 | -6.37
30 | CCOc1ccccc1CCNC(=O)NCC(O)c1ccsc1 (configuration not stated) | -2.23
31 | N#Cc1cn(C2CC2)c(=O)n(Cc2noc(-c3ccsc3)n2)c1=O | 0.836
32 | COCCCNC(=O)Nc1c(C)cccc1C(C)C | 2.66
33 | Cc1nc(C(C)C)sc1C(C)N(C)C(=O)c1ccc(=O)n(C)n1 (configuration not stated) | -1.94
34 | CNS(=O)(=O)CC(=O)NCc1cc2c(s1)CCC(C)(C)C2 | 3.15
35 | CCN(CCNC(=O)Nc1nnc(C)s1)C(=O)OC(C)(C)C | -9.41
36 | O=C1CCCN1CCN1CCCCC1Cn1cncn1 (configuration not stated) | -0.225
37 | O=C(O)c1csc(S(=O)(=O)N2CCN(Cc3ccc(Cl)cc3)CC2)c1 | 4
38 | CC(C)(C)S(=O)(=O)CCNC(=O)c1ccc2cc[nH]c2c1 | -2.61
39 | O=C(c1ccc2c(c1)CCC2)N1CCCCC1C1OCCO1 (configuration not stated) | 0.197
40 | Cc1noc(CN(CCc2cccs2)Cc2cccc(C#N)c2)n1 | 2.27
41 | Cc1ncncc1C(=O)N1CCCC(n2ccnc2C)C1 (configuration not stated) | -2.17
42 | O=c1[nH]nc2n1CCN(S(=O)(=O)c1ccccc1Cl)C2 | 3.61
43 | O=C(CC(F)(F)F)NCC(O)c1ccc2ccccc2c1 (configuration not stated) | -4.06
44 | CC(C)OCc1noc(C2CC=CC2)n1 | 16.5
45 | COc1ccc(C(=O)CCc2nc(C3CC3)no2)cc1F | -2.89
46 | CC(=O)N1CCCN(C(C)c2ccc(Br)cc2)CC1 (configuration not stated) | 7.89

Row | SMILES | cytotoxicity at 10 µM [%]
47 | CN(C)Cc1nc(C2(NC(=O)Nc3ccccc3)CCCC2)no1 | -0.871
48 | O=S(=O)(NC1CCC2(CC1)OCCO2)c1ccccc1Br | -9.01
49 | COc1ccc(OC)c(CCNc2ncc(S(N)(=O)=O)s2)c1 | 3.75
50 | Cc1cc(CN(C)Cc2cc3c(cc2OC(F)F)OCO3)on1 | 0.658
51 | COc1ccc(OCC(=O)NC(C)c2ccc(F)cc2)c(C(=O)O)c1 (configuration not stated) | 2.89
52 | O=S(=O)(CCN1CCOC(Cn2cncn2)C1)c1ccccc1 (configuration not stated) | -9.78
53 | Cc1cnc(CNc2c(F)cccc2-n2cccn2)o1 | 15.6
54 | CC(C)OCCOCc1cccc(NC(=O)NCCn2ccnc2)c1 | -4.63
55 | CCOCCC(=O)Nc1cccc(Oc2ccccn2)c1 | 8.32
56 | CN(Cc1cnn(C)c1)C(=O)c1ccc(=O)n(C)n1 | -7.87
57 | C[C@@H](CO)Nc1nccc(-c2cnc3sc(Cl)cn3c2=O)n1 | 2.52
58 | CCC(C(=O)NC1CCN(S(C)(=O)=O)CC1)n1cccn1 (configuration not stated) | -2.42
59 | O=C(c1ccccc1)C1CCN(C(=O)CC2COCCN2)CC1 (configuration not stated) | -163
60 | O=C(CN1CCCCCC1)NCc1ccc2[nH]c(=O)[nH]c2c1 | -2.86
61 | Cc1cc(C)n(CC2(CNC(=O)C(c3ccc(F)cc3)N(C)C)CC2)n1 (configuration not stated) | 0.438
62 | O=c1n(CC2CCCCO2)nc(CC2CCNCC2)n1-c1ccccc1 (configuration not stated) | -6.66
63 | COCc1cc(N2C[C@@H](C)[C@](O)(C3CC3)C2)ncn1 | 3.73
64 | COc1ccc(-n2nc(C(C)C)nc2Cn2cncn2)cc1 | 4.22
65 | O=C(CCCN1CCCCC1)NC(C(=O)O)c1cccc(F)c1 (configuration not stated) | 1.91
66 | O=C(NC1CC1)c1ccnc(-c2cc(NCCO)nc3[nH]ccc23)c1 | 5.61
67 | CC(=O)N1CCCN(c2nccc(-c3c(C)nn(C)c3C)n2)CC1 | 9.21
68 | COc1cccc2c(=O)n(Cc3cccnc3)cnc12 | -7.85
69 | CSCCN1CCC(NC(=O)OC(C)(C)C)CC1 | 12.3

Row | SMILES | cytotoxicity at 10 µM [%]
70 | COc1cccc(CN(C)Cc2nc3cc(C)ccc3[nH]2)c1O | 2.74
71 | O=C(CCN1CCN(c2ccc3nncn3n2)CC1)N1CCCCC1 | -6.73
72 | COC(=O)C(NC(=O)C1CCC1)c1cc(F)ccc1F (configuration not stated) | 5.54
73 | NC(=O)COc1ccc(C(=O)N2CCCC(n3ccnc3)C2)cc1 (configuration not stated) | -13
74 | COc1cccc2cc(CNCc3ccnc(N4CCCCC4)c3)oc12 | -0.381
75 | Cn1nc2c(cc1=O)CN(Cc1nc(-c3ccccn3)no1)CC2 | -3.51
76 | CN(Cc1noc(C2CC2)n1)C1CCN(Cc2ccc(F)c(F)c2)C1 (configuration not stated) | -0.279
77 | Cc1csc(CNCc2c(C)nn(C)c2N2CCOCC2)n1 | -9.07
78 | Cn1ncc2c(=O)[nH]c(CN3CCCC3c3ccsc3)nc21 (configuration not stated) | -18
79 | Cc1nc(C)n(C2CCCN(C(=O)c3sccc3C)C2)n1 (configuration not stated) | -8.93
80 | CCc1noc(CN2CCC(c3ccnn3CCO)CC2)n1 | -11
81 | CCc1nc(CN2CCCN(C(=O)CC(F)(F)F)CC2)cs1 | -18.9
82 | Cc1csc(N2CCCN(C(=O)c3c(C)noc3C)CC2)n1 | -10.6
83 | Cc1cc(OCC(=O)N2CCCC(c3nccs3)C2)no1 (configuration not stated) | 0.953
84 | Cc1nccc(C(=O)NC(COCC(C)C)c2ccco2)n1 (configuration not stated) | -10.7
85 | Cc1csc(C2CCCCN2C(=O)c2cc(Cl)c[nH]2)n1 (configuration not stated) | -6.73
86 | CCc1nnc(CNC2CCc3nc(C(C)C)nn3C2)o1 (configuration not stated) | -20.6
87 | Cc1cnn(CCC(=O)N2CCCC(c3ccn[nH]3)C2)c1 (configuration not stated) | -8.25
88 | CCc1n[nH]c(C2CN(C(=O)c3ncoc3CC)CCO2)n1 (configuration not stated) | 0.567
89 | Cn1ccc(C(=O)NCc2ccc(CN3CCCCC3)cc2)cc1=O | -12.4
90 | CCc1nc(C)c(C(=O)NCCN2CCCC2)s1 | 1.94
91 | CS(=O)(=O)N1CCC(NC(=O)COc2ccccc2Cl)CC1 | -1.99
92 | COc1ncccc1NC(=O)NC1CCCN(c2ncccn2)C1 (configuration not stated) | -28.8

Row | SMILES | cytotoxicity at 10 µM [%]
93 | CN(CC(=O)N1CCCCC1c1nc(C(C)(C)C)cs1)C1CC1 (configuration not stated) | -2.77
94 | COc1cccc(CN2CCCC2Cn2nc(C)nc2C)c1 (configuration not stated) | 0.665
95 | c1ccc(-c2nc(CNCCn3cccn3)cs2)cc1 | -1.56
96 | CSC(C)C(=O)N1CCCN(Cc2cnn(C(C)C)c2)CC1 (configuration not stated) | -6.29
97 | CC(NC(=O)N(C)CCCOc1ccc(F)cc1)c1nncn1C (configuration not stated) | 2.48
98 | Cc1ccc(CCC(=O)N2CCCC(n3cncn3)C2)c(C)c1 (configuration not stated) | 1.8
99 | Cc1cnn(CC2CCCCN2CC(=O)Nc2c(C)n[nH]c2C)c1 (configuration not stated) | 1.8
100 | COc1ccc(C(=O)N2CCC(Nc3ccc(C)nn3)CC2)c(F)c1 | 1.15
101 | Cc1ccc(CN2CCCC3(CCC(=O)N3)CC2)s1 (configuration not stated) | -5.84
102 | O=C(C[C@@H]1COC[C@H]2CN(C(=O)c3cccnc3)C[C@@H]12)N1CCCC1 | -118
103 | CN(C)CCO[C@H]1CN(C(=O)c2cccs2)[C@@H]2COC[C@H]12 | -3.83
104 | O=C(O)[C@]12CCCN(Cc3ccncc3)C[C@H]1CN(c1ncccn1)C2 | 2.59
105 | O=C(c1cnccn1)N1CCCC2(CCN(Cc3cccnc3)C2)C1 (configuration not stated) | -129
106 | CCN1CC[C@@]2(C(=O)N3CCOCC3)CCN(C(=O)NC)CC[C@@H]12 | -12.7
107 | COc1ncnc2c1CCN(Cc1nccs1)CC2 | 8.73
108 | Cc1ncsc1CN1CCO[C@H]2[C@H](Oc3ccccn3)CC[C@@H]21 | -0.762
109 | CC(=O)N1CCC2(CCN(Cc3ccccn3)C2=O)C1 (configuration not stated) | 0.0869
110 | CC(C)C(=O)N1CC[C@@H]2[C@H](CC1)N(Cc1cccnc1)CCS2(=O)=O | -7.77
111 | CCCS(=O)(=O)N1C[C@@H]2C[C@H](C(=O)N3CCOCC3)[C@H](C1)O2 | -1.95
112 | CC(=O)Nc1c(C)noc1C=Cc1ccc(S(=O)(=O)N2CCCC2)cc1 | 0.931
